The results in this text go back to ChEMBL document CHEMBL3526116, “Toxicological evaluation of acyl glucuronides of nonsteroidal anti-inflammatory drugs using human embryonic kidney 293 cells stably expressing human UDP-glucuronosyltransferase and human hepatocytes” (Drug Metab Dispos, 2011).

The subject of data set [1] is Nucleic Acid. The experiment in a line: Ratio of drug level in human hepatocytes to HEK293 cells expressing UGT1A3 treated with naproxen at 1 mM. Type of data set: ADME, cell-based, Hepatocyte. As to conditions: 1000 µM. The procedure, abridged: (§1)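 Acyl glucuronide in cell fraction (pmol/2 x 10^5 cells) by LC-MS/MS after 6 h exposure in human hepatocytes without (-)-borneol, set against HEK/UGT1A3 cells (2 x 10^5 cells/well, DMEM with 0.5% FBS) exposed to the same drug level; cells pelleted at 3000 x g, resuspended in PBS, extracted with methanol/acetic acid.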

Data set [2] addresses T1, UDP-glucuronosyltransferase 1A3 (Homo sapiens, UniProt P35503).
T1 sequence (P35503 whole entry): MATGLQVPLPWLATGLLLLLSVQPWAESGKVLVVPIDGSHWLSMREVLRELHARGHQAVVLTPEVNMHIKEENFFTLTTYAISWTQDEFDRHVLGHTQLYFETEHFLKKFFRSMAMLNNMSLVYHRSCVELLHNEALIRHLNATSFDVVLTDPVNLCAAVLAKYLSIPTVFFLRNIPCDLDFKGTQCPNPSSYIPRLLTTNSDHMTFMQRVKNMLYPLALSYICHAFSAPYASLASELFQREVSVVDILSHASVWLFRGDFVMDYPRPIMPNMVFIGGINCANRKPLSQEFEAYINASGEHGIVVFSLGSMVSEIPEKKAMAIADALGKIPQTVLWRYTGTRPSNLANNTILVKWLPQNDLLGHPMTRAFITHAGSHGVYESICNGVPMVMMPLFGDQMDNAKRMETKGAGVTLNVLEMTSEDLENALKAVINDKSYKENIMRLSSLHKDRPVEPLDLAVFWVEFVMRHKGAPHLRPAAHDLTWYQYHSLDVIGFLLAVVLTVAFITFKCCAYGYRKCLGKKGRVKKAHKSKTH
Description: Activity of human UGT1A3 expressed in HEK293 cells assessed as enzyme-mediated compound formation per 2 x 10^5 cells treated with naproxen at 1 mM measured at 24 hrs by LC-MS/MS analysis. The class given is ADME, cell-based. Conditions: hek293, 24 h, 1000 µM. The procedure, abridged: (§2)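 HEK293 stably expressing human UGT1A3 (G418-selected), 2 x 10^5 cells/well in 1 mL DMEM with 0.5% FBS, exposed immediately to drug for 6, 12 or 24 h; DMSO ≤0.1% final. Cells and medium separated by centrifugation, cell fraction resuspended in PBS; aliquots mixed 1:1 with methanol/acetic acid (100:1), spun, supernatant analysed by LC-MS/MS. Triplicate determinations, mean ± SD.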

Data set [3] is described as follows: Drug level in cell culture medium treated with naproxen at 1 mM measured at 6 hrs by LC-MS/MS analysis in presence of acyl glucuronidation inhibitor (-)-borneol. Type of data set: physicochemical. As to conditions: 1000 µM.
Data set [4] relates to Hepatocyte. The experiment in a line: Drug level in human hepatocytes assessed per 2 x 10^5 cells treated with naproxen at 1 mM measured at 6 hrs by LC-MS/MS analysis in presence of acyl glucuronidation inhibitor (-)-borneol. Type of data set: ADME, cell-based. As to conditions: 1000 µM.
Data set [5] has as its target T1, UDP-glucuronosyltransferase 1A3. The experiment in a line: Activity of human UGT1A3 expressed in HEK293 cells assessed as enzyme-mediated compound formation in cell culture medium treated with naproxen at 1 mM measured at 6 to 24 hrs by LC-MS/MS analysis. Type of data set: ADME, cell-based. Conditions: hek293, 1000 µM. The procedure, abridged:
as §2

Data set [6] concerns Hepatocyte. The experiment in a line: Drug level in human hepatocytes assessed per 2 x 10^5 cells treated with naproxen at 1 mM measured at 6 hrs by LC-MS/MS analysis in absence of acyl glucuronidation inhibitor (-)-borneol. Conditions: 1000 µM. Type of data set: ADME, cell-based.
In data set [7] the target is T1, UDP-glucuronosyltransferase 1A3. The experiment in a line: Activity of human UGT1A3 expressed in HEK293 cells assessed as enzyme-mediated compound formation in cell culture medium treated with naproxen at 1 mM by LC-MS/MS analysis. As to conditions: hek293, 1000 µM, TDE = time-dependent effect. The class given is ADME, cell-based. The procedure, abridged: as §2

Data set [8] in a line: Drug level in cell culture medium treated with naproxen at 1 mM measured at 6 hrs by LC-MS/MS analysis in absence of acyl glucuronidation inhibitor (-)-borneol. Type of data set: physicochemical. Conditions: 1000 µM.
Data set [9] concerns the target T1, UDP-glucuronosyltransferase 1A3. The experiment in a line: Activity of human UGT1A3 expressed in HEK293 cells assessed as enzyme-mediated compound formation per 2 x 10^5 cells treated with ketoprofen at 1 mM measured at 24 hrs by LC-MS/MS analysis. Type of data set: ADME, cell-based. As to conditions: hek293, 24 h, 1000 µM. The procedure, abridged:
as §2

Data set [10] can be described thus: Drug level in cell culture medium treated with ketoprofen at 1 mM measured at 6 hrs by LC-MS/MS analysis in presence of acyl glucuronidation inhibitor (-)-borneol. The class given is physicochemical. As to conditions: 1000 µM.
Data set [11] has as its target T1, UDP-glucuronosyltransferase 1A3. The experiment in a line: Activity of human UGT1A3 expressed in HEK293 cells assessed as enzyme-mediated compound formation in cell culture medium treated with ketoprofen at 1 mM measured at 6 to 24 hrs by LC-MS/MS analysis. Type of data set: ADME, cell-based. Conditions: hek293, 1000 µM. In outline: as §2
Data set [12] concerns Nucleic Acid. Description: Ratio of drug level in human hepatocytes to HEK293 cells expressing UGT1A3 treated with ketoprofen at 1 mM. The class given is ADME, cell-based, Hepatocyte. Conditions: 1000 µM. The procedure, abridged:
as §1

Data set [13] relates to Hepatocyte. Description: Drug level in human hepatocytes assessed per 2 x 10^5 cells treated with ketoprofen at 1 mM measured at 6 hrs by LC-MS/MS analysis in presence of acyl glucuronidation inhibitor (-)-borneol. Type of data set: ADME, cell-based. As to conditions: 1000 µM.
A short description of data set [14]: Drug level in cell culture medium treated with ketoprofen at 1 mM measured at 6 hrs by LC-MS/MS analysis in absence of acyl glucuronidation inhibitor (-)-borneol. The class given is physicochemical. Conditions: 1000 µM.
The target in data set [15] is T1, UDP-glucuronosyltransferase 1A3. The experiment in a line: Activity of human UGT1A3 expressed in HEK293 cells assessed as enzyme-mediated compound formation in cell culture medium treated with ketoprofen at 1 mM by LC-MS/MS analysis. Type of data set: ADME, cell-based. Conditions: hek293, 1000 µM, TDE = time-dependent effect. In outline: as §2
For data set [16], the system named is Hepatocyte. The experiment in a line: Drug level in human hepatocytes assessed per 2 x 10^5 cells treated with ketoprofen at 1 mM measured at 6 hrs by LC-MS/MS analysis in absence of acyl glucuronidation inhibitor (-)-borneol. The class given is ADME, cell-based. Conditions: 1000 µM.
For data set [17], the target named is T1, UDP-glucuronosyltransferase 1A3. The experiment in a line: Activity of human UGT1A3 expressed in HEK293 cells assessed as enzyme-mediated compound formation in cell culture medium treated with diclofenac at 0.1 mM by LC-MS/MS analysis. The class given is ADME, cell-based. As to conditions: hek293, 100 µM, TDE = time-dependent effect. The procedure, abridged:
as §2

Data set [18] is described as follows: Drug level in cell culture medium treated with diclofenac at 0.1 mM measured at 6 hrs by LC-MS/MS analysis in absence of acyl glucuronidation inhibitor (-)-borneol. Type of data set: physicochemical. As to conditions: 100 µM.
Data set [19] deals with Hepatocyte. Description: Drug level in human hepatocytes assessed per 2 x 10^5 cells treated with diclofenac at 0.1 mM measured at 6 hrs by LC-MS/MS analysis in absence of acyl glucuronidation inhibitor (-)-borneol. Type of data set: ADME, cell-based. Conditions: 100 µM.
For data set [20], the target named is T1, UDP-glucuronosyltransferase 1A3. The experiment in a line: Activity of human UGT1A3 expressed in HEK293 cells assessed as enzyme-mediated compound formation in cell culture medium treated with diclofenac at 0.1 mM measured at 6 to 24 hrs by LC-MS/MS analysis. Type of data set: ADME, cell-based. As to conditions: hek293, 100 µM. In outline:
as §2

Data set [21] is described as follows: Drug level in cell culture medium treated with diclofenac at 0.1 mM measured at 6 hrs by LC-MS/MS analysis in presence of acyl glucuronidation inhibitor (-)-borneol. The class given is physicochemical. Conditions: 100 µM.
In data set [22] the target is T1, UDP-glucuronosyltransferase 1A3. The experiment in a line: Activity of human UGT1A3 expressed in HEK293 cells assessed as enzyme-mediated compound formation per 2 x 10^5 cells treated with diclofenac at 0.1 mM measured at 24 hrs by LC-MS/MS analysis. Type of data set: ADME, cell-based. Conditions: hek293, 24 h, 100 µM. In outline: as §2
The test system of data set [23] is Hepatocyte. Description: Drug level in human hepatocytes assessed per 2 x 10^5 cells treated with diclofenac at 0.1 mM measured at 6 hrs by LC-MS/MS analysis in presence of acyl glucuronidation inhibitor (-)-borneol. Type of data set: ADME, cell-based. Conditions: 100 µM.

`COc1ccc2cc([C@H](C)C(=O)O[C@@H]3O[C@H](C(=O)O)[C@@H](O)[C@H](O)[C@H]3O)ccc2c1`: the Ratio in the data set on Nucleic Acid [1] is recorded as 6. Also, the Drug metabolism in data set [2] was 4.5 pmol; in data set [3], 393.7 pmol/mL; in the data set with Hepatocyte [4] it was 10.3 pmol; in data set [5], 137 pmol/mL; in the data set with Hepatocyte [6], 33.6 pmol; in data set [7], “tde”. Moreover, in data set [8], the Drug metabolism was determined as 1323.9 pmol/mL.

On to `CC(C(=O)O[C@@H]1O[C@H](C(=O)O)[C@@H](O)[C@H](O)[C@H]1O)c1cccc(C(=O)c2ccccc2)c1` (stereo partly drawn), for which the Drug metabolism in [9] is 0.2 pmol; in [10], 54.9 pmol/mL; in data set [11], 6.3 pmol/mL; with Hepatocyte [13], 1.7 pmol; in data set [14], 436.8 pmol/mL; in [15], “tde”. Also, in the data set with Hepatocyte [16], the Drug metabolism is given as 6.8 pmol. Further, the Ratio in the data set with Nucleic Acid [12] was determined as 6.

With `O=C(Cc1ccccc1Nc1c(Cl)cccc1Cl)O[C@@H]1O[C@H](C(=O)O)[C@@H](O)[C@H](O)[C@H]1O`, the Drug metabolism entry in data set [17] is “tde”; in [18] it was 2816.1 pmol/mL; with Hepatocyte [19], 59.6 pmol; in [20], 104 pmol/mL; in data set [21] it was 610.5 pmol/mL; in data set [22], 3.8 pmol. The Drug metabolism in the data set on Hepatocyte [23] is 15.1 pmol.
